Assays:
[1] = molecular target: T1, Steroid 17-alpha-hydroxylase/17,20 lyase (Rattus norvegicus, UniProt P11715); assay: Inhibition of 17,20-lyase activity of rat testicular microsomal P450-17alpha
T1 sequence (P11715 whole entry): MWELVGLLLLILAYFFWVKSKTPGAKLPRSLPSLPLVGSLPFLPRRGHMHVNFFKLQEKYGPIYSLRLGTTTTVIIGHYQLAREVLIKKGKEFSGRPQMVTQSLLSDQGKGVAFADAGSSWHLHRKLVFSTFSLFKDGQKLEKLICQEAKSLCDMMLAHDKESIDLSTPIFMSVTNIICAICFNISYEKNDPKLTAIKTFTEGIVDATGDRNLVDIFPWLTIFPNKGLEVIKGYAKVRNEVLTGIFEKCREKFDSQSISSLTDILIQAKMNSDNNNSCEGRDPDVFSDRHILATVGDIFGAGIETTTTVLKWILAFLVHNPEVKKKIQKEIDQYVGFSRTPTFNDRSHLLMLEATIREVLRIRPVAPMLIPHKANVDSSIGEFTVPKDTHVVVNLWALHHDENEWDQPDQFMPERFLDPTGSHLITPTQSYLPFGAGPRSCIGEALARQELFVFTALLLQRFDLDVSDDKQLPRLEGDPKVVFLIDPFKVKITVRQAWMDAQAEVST
Method in brief: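 Lyase reaction: rat testicular microsomes (final 0.23 mg/mL), 50 mM sodium phosphate pH 7.4, NADPH-generating system, 1 µM radiolabelled 17α-hydroxyprogesterone substrate; inhibitor added in ethanol; 37 °C prewarm 5 min, then 30 min incubation. Ether-extracted, TLC in DCM/ethyl acetate 4:1, 3H counted per spot; no-inhibitor controls. IC50 from ≥5 concentrations, each in triplicate.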

[2] = molecular target: T1, Steroid 17-alpha-hydroxylase/17,20 lyase; assay: Inhibition of 17-alpha-hydroxylase activity of rat testicular microsomal P450-17alpha
Method in brief: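 Rat testicular microsomes (final 0.16 mg/mL) in 50 mM sodium phosphate pH 7.4 with NADPH-generating system and 1.5 µM radiolabelled progesterone; inhibitor in ethanol; 5 min prewarm at 37 °C, 15 min reaction. Ether extraction, TLC (DCM/ethyl acetate 7:3), spots scintillation-counted for 3H; no-inhibitor controls. IC50 from ≥5 concentrations in triplicate, linear regression of inhibition versus log[I].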

[3] = molecular target: T1, Steroid 17-alpha-hydroxylase/17,20 lyase; assay: Selectivity index, ratio of IC50 for 17-alpha-hydroxylase activity of rat testicular microsomal P450-17alpha to IC50 for 17,20-lyase activity of rat testicular microsomal P450-17alpha
[4] = molecular target: T2, Aromatase (Homo sapiens, UniProt P11511); assay: Inhibition of aromatase
T2 sequence (P11511 whole entry): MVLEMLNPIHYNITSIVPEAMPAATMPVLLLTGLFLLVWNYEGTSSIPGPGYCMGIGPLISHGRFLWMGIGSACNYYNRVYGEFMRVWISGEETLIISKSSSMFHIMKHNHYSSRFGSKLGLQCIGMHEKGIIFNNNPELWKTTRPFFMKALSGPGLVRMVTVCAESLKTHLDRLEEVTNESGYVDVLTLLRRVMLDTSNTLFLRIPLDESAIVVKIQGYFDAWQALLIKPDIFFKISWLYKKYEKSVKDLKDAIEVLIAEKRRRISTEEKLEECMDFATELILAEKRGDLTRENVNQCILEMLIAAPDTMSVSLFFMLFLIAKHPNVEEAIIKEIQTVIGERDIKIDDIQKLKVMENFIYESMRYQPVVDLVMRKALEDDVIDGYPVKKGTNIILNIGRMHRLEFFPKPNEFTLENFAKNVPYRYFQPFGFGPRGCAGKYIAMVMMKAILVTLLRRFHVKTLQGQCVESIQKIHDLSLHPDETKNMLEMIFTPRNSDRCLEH

| IC50 [1] [nM] | IC50 [2] [nM] | IC50 [4] [nM] | SMILES | Ratio IC50 [3] |
| --- | --- | --- | --- | --- |
| 70.4 | 4840 | – | O=S(=O)(Oc1ccc(Cn2ccnc2)cc1)c1ccc(Br)cc1 | 34.6 |
| – | – | 24500 | Cc1ccc(Cn2ccnc2)cc1 | – |
| – | – | 880 | Fc1ccc(Cn2ccnc2)cc1 | – |
| – | – | 70 | Clc1ccc(Cn2ccnc2)cc1 | – |
| 85 | 6880 | – | O=[N+]([O-])c1ccc(S(=O)(=O)Oc2ccc(Cn3ccnc3)cc2)cc1 | 80.9 |
| 65.1 | 10000 | – | O=S(=O)(Oc1ccc(Cn2ccnc2)cc1)c1ccc(I)cc1 | 100.1 |
| 291 | 64900 | – | O=S(=O)(Oc1ccc(Cn2ccnc2)cc1)c1ccc(C(F)(F)F)cc1 | 223.8 |

More lines, now with the values behind:

| SMILES | IC50 [1] [nM] | IC50 [2] [nM] | IC50 [4] [nM] | Ratio IC50 [3] |
| --- | --- | --- | --- | --- |
| Ic1ccc(Cn2ccnc2)cc1 | – | – | – | 6.4 |
| Cc1ccc(S(=O)(=O)Oc2ccc(Cn3ccnc3)cc2)cc1 | 230 | 25200 | – | 109.4 |
| O=S(=O)(Oc1ccc(Cn2ccnc2)cc1)c1ccc(Cl)cc1 | 98.7 | 6850 | – | 69.9 |
| COc1ccc(S(=O)(=O)Oc2ccc(Cn3ccnc3)cc2)cc1 | 101 | 6000 | – | 60 |
| O=S(=O)(Oc1ccc(Cn2ccnc2)cc1)c1ccc(F)cc1 | 210 | 15900 | – | 75.9 |
| CC(=O)N1CCN(c2ccc(OCC3COC(Cn4ccnc4)(c4ccc(Cl)cc4Cl)O3)cc2)CC1 (stereo not given) [KETOCONAZOLE] | – | – | – | 2.3 |
| N#CC(C#N)=Cc1ccc(O)c(O)c1 [TYRPHOSTIN 23] | – | – | 70600 | – |

Reference: ChEMBL document CHEMBL1153473 (Bioorg Med Chem Lett, 2009)
